The values that follow come from ChEMBL document CHEMBL1833950, “Inhibition of steroid sulfatase with 4-substituted estrone and estradiol derivatives” (Bioorg Med Chem, 2011).

Data set [1] has as its target T1, Steryl-sulfatase (Homo sapiens, UniProt P08842).
T1 sequence (P08842 whole entry): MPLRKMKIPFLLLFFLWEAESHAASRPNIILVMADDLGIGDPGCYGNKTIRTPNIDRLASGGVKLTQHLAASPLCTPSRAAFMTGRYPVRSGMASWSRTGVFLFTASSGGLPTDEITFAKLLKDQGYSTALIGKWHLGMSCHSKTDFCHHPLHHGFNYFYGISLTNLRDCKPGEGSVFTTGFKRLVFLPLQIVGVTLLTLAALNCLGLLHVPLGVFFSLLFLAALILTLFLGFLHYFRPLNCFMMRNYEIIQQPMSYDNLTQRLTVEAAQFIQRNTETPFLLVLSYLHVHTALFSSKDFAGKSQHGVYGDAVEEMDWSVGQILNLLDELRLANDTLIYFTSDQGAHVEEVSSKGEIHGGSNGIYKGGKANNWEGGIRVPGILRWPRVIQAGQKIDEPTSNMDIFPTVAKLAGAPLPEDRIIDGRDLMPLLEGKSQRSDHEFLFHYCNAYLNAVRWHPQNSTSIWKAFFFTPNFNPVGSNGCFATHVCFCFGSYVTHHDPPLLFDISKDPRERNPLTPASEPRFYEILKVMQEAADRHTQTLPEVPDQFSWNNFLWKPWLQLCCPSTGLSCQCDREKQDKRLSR
Put plainly: Non-Competitive inhibition of human steroid sulfatase using 4-methylumbelliferyl sulfate substrate by Lineweaver-Burk plot analysis.

The target of data set [2] is T1, Steryl-sulfatase. As to the kind of experiment: (§1) Inhibition of human steroid sulfatase using 4-methylumbelliferyl sulfate substrate after 10 mins by fluorescence assay. An outline of the steps:
(§2)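 Inhibitor is added in DMSO/Tris (1:1) and the reaction is started with enzyme. 4-MUS is 200 µM final. 4-Methylumbelliferone fluorescence (ex 360/em 460 nm) is followed for 10 min at 25 °C. Triplicates; percent activity is taken versus an inhibitor-free control and IC50 derived.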

Data set [3] deals with T2, Steryl-sulfatase (Homo sapiens) (UniProt P08842).
T2 sequence (whole entry): T1 sequence (P08842 whole entry)
As to the kind of experiment: Inhibition of human steroid sulfatase using 4-methylumbelliferyl sulfate substrate at 50 uM by fluorescence assay.

The target of data set [4] is T1, Steryl-sulfatase. As to the kind of experiment: Mixed type inhibition of human steroid sulfatase using 4-methylumbelliferyl sulfate substrate by Lineweaver-Burk plot analysis.
Data set [5] concerns the target T2, Steryl-sulfatase (Homo sapiens). As to the kind of experiment: Inhibition of human steroid sulfatase using 4-methylumbelliferyl sulfate as substrate at 10 uM by fluorescence assay.
The target is the same in data set [6]. The description is as §1. An outline of the steps: as §2
The target is the same in data set [7]. Put plainly: Inhibition of human steroid sulfatase using 4-methylumbelliferyl sulfate substrate at 10 uM after 60 mins by fluorescence assay.
For data set [8] the target is unchanged. Put plainly: Reversible inhibition of human steroid sulfatase using 4-methylumbelliferyl sulfate as substrate at 50 uM after 10 mins by fluorescence assay.
For data set [9] the target is unchanged. Put plainly: Reversible inhibition of human steroid sulfatase using 4-methylumbelliferyl sulfate substrate assessed as enzyme activity recovery at 1 uM after 60 mins by fluorescence assay. Details: scale not given: the % may be the effect or the level left. An outline of the steps: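 Aliquots are assayed with 4 mM 4-MUS at 0 and 60 min. The rest is dialysed against 0.1 M Tris-HCl pH 7.0, 0.1% Triton X-100, with activity measured at 540, 1020 and 1500 min. Triplicates, with an inhibitor-free control.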

Data set [10] addresses T1, Steryl-sulfatase. As to the kind of experiment: Inhibition of human purified steroid sulfatase. An outline of the steps:
as §2

For data set [11], the target named is T2, Steryl-sulfatase (Homo sapiens). As to the kind of experiment: (§3) Inhibition of human steroid sulfatase using 4-methylumbelliferyl sulfate substrate after 5 mins by Kitz-Wilson plot analysis.
For data set [12], the target named is T1, Steryl-sulfatase. Described as §3.
Data set [13] concerns the target T2, Steryl-sulfatase (Homo sapiens). Put plainly: Ratio of Kinact to Ki for human steroid sulfatase after 5 mins by Kitz-Wilson plot analysis.
The target of data set [14] is T1, Steryl-sulfatase. As to the kind of experiment: Time-dependent inhibition of human steroid sulfatase using 4-methylumbelliferyl sulfate substrate by Kitz-Wilson plot analysis.
Data set [15] addresses T2, Steryl-sulfatase (Homo sapiens). Put plainly: Inhibition of human steroid sulfatase using 4-methylumbelliferyl sulfate substrate at 1 uM after 60 mins by fluorescence assay.
The target in data set [16] is T1, Steryl-sulfatase. As to the kind of experiment: Inhibition of human steroid sulfatase using 4-methylumbelliferyl sulfate substrate over 50 mins by Kitz-Wilson plot analysis.
Data set [17] is described as follows: Aqueous solubility of the compound. It is filed as physicochemical. Particulars: buffer.

Molecules are shown by their SMILES. Calls of active or inactive are those of the source. The rule behind the calls is not given here. Some results are limits rather than exact numbers.

In the case of `C[C@]12CC[C@@H]3c4ccc(O)c([N+](=O)[O-])c4CC[C@H]3[C@@H]1CCC2=O`, the Ki at Steryl-sulfatase [1] was 1400 nM. For the same compound, the concentration for half-maximal inhibition (IC50) on Steryl-sulfatase [2] amounted to 2400 nM.

As for `C[C@]12CC[C@@H]3c4ccc(O)c([N+](=O)[O-])c4CC[C@H]3[C@@H]1CC[C@@H]2O`, the IC50 at Steryl-sulfatase [2] stood at 2800 nM.

On Steryl-sulfatase [2], `C[C@]12CC[C@@H]3c4ccc(O)c(F)c4CC[C@H]3[C@@H]1CCC2=O` yielded an IC50 of 3300 nM.

Compound `C=Cc1c(O)ccc2c1CC[C@@H]1[C@@H]2CC[C@]2(C)C(=O)CC[C@@H]12` yielded an inhibition in [3] of 45%.

As to `C[C@]12CC[C@@H]3c4ccc(O)c(N)c4CC[C@H]3[C@@H]1CC[C@@H]2O`, the inhibition in data set [3] turned out to be 43%.

Take `C[C@]12CC[C@@H]3c4ccc(O)c(CN)c4CC[C@H]3[C@@H]1CC[C@@H]2O`: the inhibition in data set [3] is 4%.

As for `C[C@]12CC[C@@H]3c4ccc(O)c(F)c4CC[C@H]3[C@@H]1CC[C@@]2(O)Cc1ccccc1`, the figures for the Ki at Steryl-sulfatase [4] and on Steryl-sulfatase [2] were 90 nM and 30 nM, respectively.

With `C[C@]12CC[C@@H]3c4ccc(O)cc4CC[C@H]3[C@@H]1CC[C@@]2(O)Cc1ccccc1`, the Ki at Steryl-sulfatase [2] amounted to 250 nM.

At Steryl-sulfatase [2], `C[C@]12CC[C@@H]3c4ccc(O)c(C#N)c4CC[C@H]3[C@@H]1CCC2=O` registered an IC50 of 6700 nM.

For `C[C@]12CC[C@@H]3c4cc(Br)c(O)c(C=O)c4CC[C@H]3[C@@H]1CCC2=O`, the “Inhibition activity (active/inactive)” value in [5] was “inactive”. Moreover, the inhibition result in [6] was “inactive”. This compound also gave an IC50 against Steryl-sulfatase [2] of 145000 nM.

The compound `C[C@]12CC[C@@H]3c4cc(C=O)c(O)cc4CC[C@H]3[C@@H]1CC[C@@]2(O)Cc1ccccc1` had an inhibition in data set [7] of 15%.

Regarding `C[C@]12CC[C@@H]3c4cc([N+](=O)[O-])c(O)c(C=O)c4CC[C@H]3[C@@H]1CCC2=O`, in [5], the “Inhibition activity (active/inactive)” value is “inactive”. For the same compound, the inhibition entry in [6] was “inactive”. Besides, in [8], the inhibition was below 50%.

For the compound `C[C@]12CC[C@@H]3c4cc(C=O)c(O)cc4CC[C@H]3[C@@H]1CCC2=O`, the “Inhibition activity (active/inactive)” value in [5] is “inactive”. In addition, the inhibition entry in data set [6] was “inactive”.

Take `C[C@]12CC[C@@H]3c4cc(Br)c(O)cc4CC[C@H]3[C@@H]1CCC2=O`: at Steryl-sulfatase [2], the IC50 came to 40000 nM.

As for `C[C@]12CC[C@@H]3c4ccc(O)c(CO)c4CC[C@H]3[C@@H]1CCC2=O`, the inhibition in [3] was determined as 46%.

Regarding `C[C@]12CC[C@@H]3c4ccc(C=O)cc4CC[C@H]3[C@@H]1CCC2=O`, in data set [5], the “Inhibition activity (active/inactive)” value was “inactive”. In addition, the inhibition entry in data set [6] was “inactive”.

Consider `C[C@]12CC[C@@H]3c4cc([N+](=O)[O-])c(O)cc4CC[C@H]3[C@@H]1CCC2=O`, for which, on Steryl-sulfatase [2], the IC50 was found to be 17000 nM.

On to `C[C@]12CC[C@@H]3c4ccc(O)c(C=O)c4CC[C@H]3[C@@H]1CCC2=O`, for which the Activity in data set [9] was determined as 2%. Besides, the Ki on Steryl-sulfatase [10], on Steryl-sulfatase [12] and at Steryl-sulfatase [14] was 1500 nM in each case. Further, in [11], the Kinact turned out to be 0.13 min⁻¹. Also, the Ratio in data set [13] turned out to be 1 ×10⁵ /M/min.

As to `C[C@]12CC[C@@H]3c4ccc(O)c(C=O)c4CC[C@H]3[C@@H]1CC[C@@]2(O)Cc1ccccc1`, the inhibition is 95% in data set [15] and “Dose-dependent effect” in [6]. In addition, the Activity in data set [9] came out at 14%. Moreover, the “Inhibition activity (active/inactive)” value in data set [5] was “Active”. In addition, in data set [11], the Kinact was 0.021 min⁻¹. Moreover, the Ratio in data set [13] came out at 2.3 ×10⁵ /M/min. In addition, the Ki on Steryl-sulfatase [16] and on Steryl-sulfatase [14] was 85 nM throughout.

With `C[C@]12CC[C@@H]3c4ccc(O)c(Br)c4CC[C@H]3[C@@H]1CCC2=O`, the midpoint of inhibition on Steryl-sulfatase [2], the IC50, lay at 4800 nM.

`C[C@]12CC[C@@H]3c4cc([N+](=O)[O-])c(O)c([N+](=O)[O-])c4CC[C@H]3[C@@H]1CCC2=O`: at Steryl-sulfatase [2], the IC50 amounted to 26000 nM.

As to `C[C@]12CC[C@@H]3c4cc(C=O)c(O)c(C=O)c4CC[C@H]3[C@@H]1CCC2=O`, the solubility entry in [17] is “soluble”. Also, the “Inhibition activity (active/inactive)” value in data set [5] was “inactive”. This compound also showed an IC50 on Steryl-sulfatase [2] of 224000 nM.

As for `C[C@]12CC[C@@H]3c4ccc(O)c(C(=O)O)c4CC[C@H]3[C@@H]1CCC2=O`, the IC50 at Steryl-sulfatase [2] amounted to 215000 nM.

As a reminder, the IC50 is the concentration at which inhibition is half-maximal. What is called inhibition is the change of the read-out against control, counted positive when it falls.
